Blank lines part the entries; values can stand above or below the compound they belong to.
Assays:
[1] = Biodistribution of [18F]-FES in alpha estrogen receptor knock out mouse thymus after 30 min; (n=3); format: ADME, organism-based; conditions: in vivo, 0.5 h
Method in brief: (§1)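 Female αERKO mice rested 48 h after shipping and fed estrogen-free chow. Estrous stage was checked by daily vaginal smears, and mice were used in diestrus. Each received 13 µCi [18F]FES in 100 µL 10% ethanol/saline. Animals were sacrificed at 30 min, 1 h or 2 h (n = 3 each). Tissue uptake is reported as %ID/g ± SD.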

[2] = Biodistribution of [18F]-FES in beta estrogen receptor knock out mouse bone after 30 min(n=2); mice in nonestrus stage; format: ADME, organism-based, Bone element; conditions: in vivo, 0.5 h
Method in brief: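 Female βERKO mice on estrogen-free chow were staged by vaginal smear and used in a nonestrus (diestrus) stage. Each received 13 µCi [18F]FES in 100 µL 10% ethanol/saline and was sacrificed at 30 min (n = 2). Uptake is given as %ID/g ± SD.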

[3] = Biodistribution of [18F]FES in beta estrogen receptor knock out mouse ovaries after 30 min(n=2); mice in nonestrus stage; format: ADME, organism-based, Female gonad; conditions: in vivo, 0.5 h
[4] = Biodistribution of [18F]FES in beta estrogen receptor knock out mouse muscle after 30 min(n=2); mice in nonestrus stage; format: ADME, organism-based, Muscle tissue; conditions: in vivo, 0.5 h
[5] = Biodistribution of [18F]FES in alpha estrogen receptor knock out mouse lung after 2 h; (n=3); format: ADME, organism-based; conditions: in vivo
Method in brief: (§2)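 Female αERKO mice were rested 48 h after shipping and fed estrogen-free chow. They were staged by daily vaginal smears and studied in diestrus. Each received 13 µCi [18F]FES in 100 µL 10% ethanol/saline and was sacrificed at 30 min, 1 h or 2 h (n = 3 per time). Tissue uptake is given as %ID/g ± SD.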

[6] = Biodistribution of [18F]FES in beta estrogen receptor knock out mouse brain after 1 h; (n=3); format: ADME, organism-based; conditions: in vivo
[7] = Biodistribution of [18F]-FES in alpha estrogen receptor knock out mouse brain after 2 h; (n=3); format: ADME, organism-based; conditions: in vivo
Method in brief: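 αERKO mice staged in diestrus by vaginal smear after rest on estrogen-free chow. Injected with 13 µCi [18F]FES in 100 µL of 10% ethanol/saline and killed at 30 min, 1 h or 2 h (n=3 each). Tissues weighed and gamma-counted, reported as %ID/g ± SD.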

[8] = Biodistribution of [18F]FES in beta estrogen receptor knock out mouse kidney after 2 h; (n=3); format: ADME, organism-based; conditions: in vivo
[9] = Biodistribution of [18F]FES in beta estrogen receptor knock out mouse thymus after 2 h; (n=3); format: ADME, organism-based; conditions: in vivo
[10] = Biodistribution of [18F]FES in beta estrogen receptor knock out mouse fat after 1 h; (n=3); format: ADME, organism-based, Adipose tissue; conditions: in vivo
[11] = Biodistribution of [18F]FES in beta estrogen receptor knock out mouse fat after 2 h; (n=3); format: ADME, organism-based, Adipose tissue; conditions: in vivo
[12] = Biodistribution of [18F]FES in alpha estrogen receptor knock out mouse fat after 2 h; (n=3); format: ADME, organism-based, Adipose tissue; conditions: in vivo; method in brief: as §2
[13] = Biodistribution of [18F]-FES in alpha estrogen receptor knock out mouse kidney after 2 h; (n=3); format: ADME, organism-based; conditions: in vivo; method in brief: as §1
[14] = Biodistribution of [18F]-FES in alpha estrogen receptor knock out mouse muscle after 1 h; (n=3); format: ADME, organism-based, Muscle tissue; conditions: in vivo; method in brief: as §2
[15] = Biodistribution of [18F]FES in alpha estrogen receptor knock out mouse muscle after 2 h; (n=3); format: ADME, organism-based, Muscle tissue; conditions: in vivo; method in brief: as §2
[16] = Biodistribution of [18F]FES in beta estrogen receptor knock out mouse bone after 30 min; (n=3); format: ADME, organism-based, Bone element; conditions: in vivo, 0.5 h
[17] = Biodistribution of [18F]FES in beta estrogen receptor knock out mouse muscle after 30 min; (n=3); format: ADME, organism-based, Muscle tissue; conditions: in vivo, 0.5 h
[18] = Biodistribution of [18F]FEDPN in alpha estrogen receptor knock out mouse heart after 1 h; (n=3); format: ADME, organism-based; conditions: in vivo
Method in brief: (§3)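 ERKO female mice (αERKO or βERKO), rested 48 h after shipping, placed on estrogen-free chow, and staged by daily vaginal smears. Injected in a nonestrous stage with 11 µCi [18F]FEDPN in 130 µL of 10% ethanol/saline. Killed at 30 min, 1 h or 2 h. Organs counted and reported as %ID/g ± SD, three animals per point.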

[19] = Biodistribution of [18F]FEDPN in alpha estrogen receptor knock out mouse heart after 2 h; (n=3); format: ADME, organism-based; conditions: in vivo; method in brief: as §3
[20] = Biodistribution of [18F]-FEDPN in rat ovaries after 1 hr when given in tail vein; (n=5); format: ADME, organism-based, Female gonad; conditions: in vivo, iv
Method in brief: (§4)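 Immature female Sprague–Dawley rats (<25 days old) anesthetized with isoflurane/O2. Given 20 µCi tracer by tail vein in 150 µL of 20% ethanol/saline. […] Killed at 30 min, 1 h or 2 h. Blood and organs blotted, weighed and gamma-counted against a standard dilution of the injectate. Reported as %ID/g ± SD, n=5.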

[21] = Biodistribution of [18F]FEDPN in rat fat after 1 h block when given in tail vein; (n=5); format: ADME, organism-based, Adipose tissue; conditions: in vivo, iv
Method in brief: (§5)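 Immature female Sprague–Dawley rats (<25 days old) under isoflurane/O2 got 20 µCi tracer in 150 µL 20% ethanol/saline by tail vein. […] Rats were killed at 30 min, 1 h or 2 h. Organs were blotted, weighed and gamma-counted against an injectate standard. Data are %ID/g ± SD, five rats per point.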

[22] = Biodistribution of [18F]FEDPN in rat muscle after 30 min when given in tail vein; (n=5); format: ADME, organism-based, Muscle tissue; conditions: in vivo, iv, 0.5 h; method in brief: as §5
[23] = Biodistribution of [18F]-FEDPN in rat lung after 1 hr block when given in tail vein; (n=5); format: ADME, organism-based; conditions: in vivo, iv; method in brief: as §4
[24] = Biodistribution of [18F]-FEDPN in rat uterus after 1 hr block when given in tail vein; (n=5); format: ADME, organism-based; conditions: in vivo, iv; method in brief: as §4
[25] = Biodistribution of [18F]FEDPN in alpha estrogen receptor knock out mouse brain after 1 h; (n=3); format: ADME, organism-based; conditions: in vivo; method in brief: as §3
[26] = Biodistribution of [18F]FEDPN in alpha estrogen receptor knock out mouse liver after 2 h; (n=3); format: ADME, organism-based; conditions: in vivo; method in brief: as §3
[27] = Biodistribution of [18F]FEDPN in beta estrogen receptor knock out mouse muscle after 1 h; (n=3); format: ADME, organism-based, Muscle tissue; conditions: in vivo
Method in brief: (§6)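 αERKO and βERKO mice, staged by daily vaginal smears and kept on estrogen-free chow, were studied in a nonestrous stage. Each mouse received 11 μCi of tracer in 130 μL of 10% ethanol/saline. Mice were killed at 30 min, 1 h or 2 h (n = 3 each). Organs were removed, blotted, weighed and gamma-counted against an injectate standard. Uptake is given as %ID/g ± SD.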

[28] = Biodistribution of [18F]FEDPN in beta estrogen receptor knock out mouse muscle after 2 h; (n=3); format: ADME, organism-based, Muscle tissue; conditions: in vivo; method in brief: as §6
[29] = Biodistribution of [18F]FEDPN in beta estrogen receptor knock out mouse brain after 30 min; (n=3); format: ADME, organism-based; conditions: in vivo, 0.5 h; method in brief: as §6
[30] = Biodistribution of [18F]FEDPN in alpha estrogen receptor knock out mouse kidney after 2 h; (n=3); format: ADME, organism-based; conditions: in vivo; method in brief: as §3
[31] = Biodistribution of [18F]FEDPN in alpha estrogen receptor knock out mouse spleen after 2 h; (n=3); format: ADME, organism-based; conditions: in vivo; method in brief: as §6
[32] = target: Estrogen receptor (Mus musculus) (UniProt O08537+P19785); assay: Ratio of [18F]FEDPN uptake in uterus of ERbeta KO-mouse (diestrus) and ERalpha KO-mouse (nonestrus) after 2 hr
Estrogen receptor (Mus musculus), sequence (O08537 whole entry, looked up): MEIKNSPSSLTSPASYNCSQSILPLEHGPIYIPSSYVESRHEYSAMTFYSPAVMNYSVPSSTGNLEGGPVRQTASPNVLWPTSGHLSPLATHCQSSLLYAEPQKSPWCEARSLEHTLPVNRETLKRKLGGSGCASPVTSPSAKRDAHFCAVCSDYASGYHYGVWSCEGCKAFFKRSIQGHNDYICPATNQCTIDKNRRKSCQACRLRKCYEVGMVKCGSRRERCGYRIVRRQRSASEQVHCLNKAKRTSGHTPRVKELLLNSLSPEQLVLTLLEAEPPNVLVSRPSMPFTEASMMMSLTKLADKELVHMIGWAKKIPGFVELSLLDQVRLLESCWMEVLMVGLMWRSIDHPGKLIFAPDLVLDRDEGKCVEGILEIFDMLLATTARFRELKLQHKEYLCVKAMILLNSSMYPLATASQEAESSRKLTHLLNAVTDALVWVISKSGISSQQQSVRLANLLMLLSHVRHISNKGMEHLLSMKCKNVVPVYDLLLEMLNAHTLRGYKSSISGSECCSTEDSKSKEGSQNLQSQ
Estrogen receptor (Mus musculus), sequence (P19785 whole entry, looked up): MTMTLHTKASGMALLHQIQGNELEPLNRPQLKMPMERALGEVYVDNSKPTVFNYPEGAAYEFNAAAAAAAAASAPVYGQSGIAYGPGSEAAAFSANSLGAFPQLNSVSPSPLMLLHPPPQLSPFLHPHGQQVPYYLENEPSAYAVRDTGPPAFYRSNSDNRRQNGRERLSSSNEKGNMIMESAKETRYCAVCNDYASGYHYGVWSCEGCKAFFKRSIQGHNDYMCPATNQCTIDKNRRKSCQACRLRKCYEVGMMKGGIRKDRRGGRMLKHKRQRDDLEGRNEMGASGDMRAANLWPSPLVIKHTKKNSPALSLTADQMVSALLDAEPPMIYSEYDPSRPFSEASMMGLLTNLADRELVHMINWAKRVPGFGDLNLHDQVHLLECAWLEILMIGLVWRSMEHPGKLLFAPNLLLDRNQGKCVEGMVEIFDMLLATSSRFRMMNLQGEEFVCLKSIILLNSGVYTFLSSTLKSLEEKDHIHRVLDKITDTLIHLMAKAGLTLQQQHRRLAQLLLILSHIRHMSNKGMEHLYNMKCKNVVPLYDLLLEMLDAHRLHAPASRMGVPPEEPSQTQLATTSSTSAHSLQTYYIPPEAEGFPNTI

Biodistribution [1]: 0.68 %ID/g | Biodistribution [2]: 1.26 %ID/g | Biodistribution [3]: 6.6 %ID/g | Biodistribution [4]: 1.89 %ID/g | Biodistribution [5]: 0.17 %ID/g | Biodistribution [6]: 0.35 %ID/g | Biodistribution [7]: 0.03 %ID/g | Biodistribution [8]: 1.05 %ID/g | Biodistribution [9]: 0.38 %ID/g | Biodistribution [10]: 1.07 %ID/g | Biodistribution [11]: 0.41 %ID/g | Biodistribution [12]: 0.09 %ID/g | Biodistribution [13]: 0.72 %ID/g | Biodistribution [14]: 0.18 %ID/g | Biodistribution [15]: 0.11 %ID/g | Biodistribution [16]: 1.28 %ID/g | Biodistribution [17]: 1.7 %ID/g
SMILES: C[C@]12CC[C@@H]3c4ccc(O)cc4CC[C@H]3[C@@H]1C[C@@H](F)[C@@H]2O [FLUOROESTRADIOL]

Biodistribution [18]: 0.74 %ID/g | Biodistribution [19]: 0.25 %ID/g | Biodistribution [20]: 0.67 %ID/g | Biodistribution [21]: 0.21 %ID/g | Biodistribution [22]: 0.57 %ID/g | Biodistribution [23]: 0.27 %ID/g | Biodistribution [24]: 0.34 %ID/g | Biodistribution [25]: 0.51 %ID/g | Biodistribution [26]: 1.93 %ID/g | Biodistribution [27]: 0.75 %ID/g | Biodistribution [28]: 0.27 %ID/g | Biodistribution [29]: 0.93 %ID/g | Biodistribution [30]: 1.94 %ID/g | Biodistribution [31]: 0.12 %ID/g | Ratio [32]: 1.29
SMILES: N#C[C@H](c1ccc(O)cc1)[C@@H](CCF)c1ccc(O)cc1

— ChEMBL document CHEMBL1141109, “Synthesis of an estrogen receptor beta-selective radioligand: 5-[18F]fluoro-(2R,3S)-2,3-bis(4-hydroxyphenyl)pentanenitrile and comparison of in vivo distribution with 16alpha-[18F]fluoro-17beta-estradiol” (J Med Chem, 2005)
